# Measurements taken from ChEMBL document CHEMBL5715960, “Epigenetic Co-Deregulation of EZH2/TET1 is a Senescence-Countering, Actionable Vulnerability in Triple-Negative Breast Cancer” (Theranostics, 2019).
# Activity calls are given as the source filed them. No cut-off for these calls is given here.
# Experiments:
# BT-474 [1] = assay: Effect on human BT-474 cells assessed as increase in TET1 transcription by qRT-PCR analysis; type: functional, cell-based
# How it was run: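 qRT-PCR of TET1, TET2 and TET3 transcripts in breast cancer cells exposed to GSK343 (2 µM unless otherwise indicated), shown relative to DMSO-treated cells. Mean ± SD, triplicate unless stated.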
# MDA-MB-436 [2] = assay: Effect on human MDA-MB-436 cells assessed as apoptotic phenotype by measuring increase in PUMA expression level at 2 uM in presence of adriamycin by immunoblot analysis; type: functional, cell-based
# How it was run: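 Immunoblot of cell lysates after 0.05 µg/ml adriamycin alone, with 2 µM GSK343, or DMSO. α-Tubulin and total H3 used as loading controls.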
# MCF7 [3] = assay: Antiproliferative activity in human MCF7 cells assessed as increase in SA-beta-gal positive cells at 2 uM for 5 days by SA-beta-gal staining analysis; type: toxicity, cell-based; conditions: mcf7, 120 h, time 5 day
# How it was run: (§1)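 GSK343 2 µM or DMSO for 5 days, then chromogenic SA-β-gal staining and counting of positive cells. Triplicate; mean ± SD.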
# MDA-MB-361 = assay: Cytotoxicity against human MDA-MB-361 cells assessed as increase in cell death at 10 uM for 2 days by Guava viacount assay; type: toxicity, cell-based; conditions: mda-mb-361, 48 h, time 2 day
# How it was run: (§2)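 Cells plated at 2 × 10^4 (24-well) or 1 × 10^5 (12-well), exposed to a range of GSK343 concentrations for 2 days against DMSO solvent control; cell number and viability read by Guava ViaCount flow cytometry, relative to DMSO. Triplicate; mean ± SD.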
# MDA-MB-436 [4] = assay: […] in human MDA-MB-436 cells xenografted in Crl:NU-Foxn1-nu/nu mouse […] administered at 5 mg/kg, ip in presence of adriamycin treated for 21 days by SA-beta-gal staining analysis; type: functional, organism-based; conditions: time 21.0 day
# How it was run: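 SA-β-gal staining of xenograft tumors. Twice-weekly intraperitoneal GSK343 5 mg/kg, adriamycin 1 mg/kg, the combination, or DMSO, started at a tumor volume of about 50 mm3 and continued for 21 days.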
# SK-BR-3 = assay: Cytotoxicity against human SK-BR-3 cells at 0.5 to 2 uM for 2 days by Guava viacount assay; type: toxicity, cell-based; conditions: sk-br-3, 48 h, dose 0.5-2 µM, time 2 day; how it was run: as §2
# MDA-MB-231 [5] = assay: Antiproliferative activity against human MDA-MB-231 cells assessed as increase in global H3K9me3 expression level by immunoblot analysis; type: functional, cell-based
# How it was run: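 Cells exposed to GSK343 at 2 µM (standard level unless stated otherwise), lysed and immunoblotted; α-tubulin and total H3 as loading controls.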
# MDA-MB-436 [6] = assay: Downregulation of EZH2 transcription in human MDA-MB-436 cells at 2 uM for 2 days by immunoblot analysis; type: functional, cell-based; conditions: time 2.0 day
# MDA-MB-436 [7] = assay: Effect on […] in human MDA-MB-436 cells assessed as repression in TET1 promoter EZH2 by ChiP-qPCR analysis; type: functional, cell-based
# How it was run: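 Cells treated with GSK343 or DMSO; chromatin immunoprecipitated with anti-EZH2 or anti-H3K27me3 antibody and quantified by qPCR with primers for the TET1 promoter; input as internal control, IgG as negative control.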
# MDA-MB-436 [8] = assay: Cytotoxicity against human MDA-MB-436 cells assessed as killing of cells at 2 uM in presence of adriamycin; type: functional, cell-based
# How it was run: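 Viability after a range of adriamycin concentrations given alone or together with 2 µM GSK343, measured by Guava ViaCount; mean ± SD.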
# MDA-MB-436 [9] = assay: Induction of cell cycle arrest in human MDA-MB-436 cells assessed as accumulation of cells at S phase measured at 2 uM by BrdU/PI staining based flow cytometric analysis (reference value: 39.5%); type: functional
# MDA-MB-231 [10] = assay: Induction of cell cycle arrest in human MDA-MB-231 cells assessed as accumulation of cells at S phase measured at 2 uM by BrdU/PI staining based flow cytometric analysis (reference value: 44.6%); type: functional
# BT-474 [11] = assay: Cytotoxicity against human BT-474 cells assessed as increase in cell death at 10 uM for 2 days by Guava viacount assay; type: toxicity, cell-based; conditions: bt-474, 48 h, time 2 day; how it was run: as §2
# MDA-MB-231 [12] = assay: In vivo activation of TET1 in Crl:NU-Foxn1-nu/nu mouse xenografted with human MDA-MB-231 cells at 5 mg/kg, ip in presence of adriamycin treated for 21 days; type: functional, organism-based; conditions: time 21.0 day
# MCF7 [13] = assay: Cytotoxicity against human MCF7 cells assessed as increase in cell death at 10 uM for 2 days by Guava viacount assay; type: toxicity, cell-based; conditions: mcf7, 48 h, time 2 day; how it was run: as §2
# MDA-MB-231 [14] = assay: Antiproliferative activity in human MDA-MB-231 cells assessed as increase in SA-beta-gal positive cells at 2 uM for 5 days by SA-beta-gal staining analysis; type: functional, cell-based; conditions: time 5.0 day; how it was run: as §1
# MDA-MB-436 [15] = assay: Effect on […] in human MDA-MB-436 cells assessed as repression in TET1 promoter H3K27me3 by ChiP-qPCR analysis; type: functional, cell-based
# How it was run: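 ChIP-qPCR on MDA-MB-231 and MDA-MB-436 cells exposed to GSK343 or DMSO. Chromatin pulled down with anti-H3K27me3 antibody and amplified with primers specific for the TET1 promoter. Input (no immunoprecipitation) serves as internal control and anti-IgG as negative control. Mean ± SD, triplicate unless stated.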
# MDA-MB-436 [16] = assay: Effect on human MDA-MB-436 cells expressing shTET1 assessed as increase in p21 cascade by immunoblot analysis; type: functional, cell-based
# MCF7 [17] = assay: Effect on human MCF7 cells assessed as increase in TET1 level at 2 uM in presence of adriamycin by immunoblot analysis; type: functional, cell-based
# How it was run: (§3)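 Immunoblot of MDA-MB-231 and MCF7 lysates after 0.005 µg/ml adriamycin with or without 2 µM GSK343, or DMSO. α-Tubulin and total H3 used as loading controls.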
# MDA-MB-436 [18] = assay: Upregulation of […] signalling in human MDA-MB-436 cells at 2 uM for 2 days by immunoblot analysis; type: functional, cell-based; conditions: time 2.0 day
# MDA-MB-436 [19] = assay: Effect on human MDA-MB-436 cells expressing shTET1 assessed as increase in H3K9me3 cascade by immunoblot analysis; type: functional, cell-based
# MDA-MB-231 [20] = assay: Effect on human MDA-MB-231 cells expressing shTET1 assessed as increase in p53 cascade by immunoblot analysis; type: functional, cell-based
# MCF7 [21] = assay: Cytotoxicity against human MCF7 cells at 0.5 to 2 uM for 2 days by Guava viacount assay; type: toxicity, cell-based; conditions: mcf7, 48 h, dose 0.5-2 µM, time 2 day; how it was run: as §2
# MDA-MB-436 [22] = assay: Upregulation of TET1 in human MDA-MB-436 cells at 2 uM for 2 days by immunoblot analysis; type: functional, cell-based; conditions: time 2.0 day
# MDA-MB-436 [23] = assay: In vivo activation of TET1 in Crl:NU-Foxn1-nu/nu mouse xenografted with human MDA-MB-436 cells at 5 mg/kg, ip in presence of adriamycin treated for 21 days; type: functional, organism-based; conditions: time 21.0 day
# MCF7 [24] = assay: Effect on human MCF7 cells assessed as decrease in H3K27me3 level at 2 uM in presence of adriamycin by immunoblot analysis; type: functional, cell-based; how it was run: as §3
# MDA-MB-231 [25] = assay: Effect on human MDA-MB-231 cells assessed as decrease in H3K27me3 level at 2 uM in presence of adriamycin by immunoblot analysis; type: functional, cell-based; how it was run: as §3
# MDA-MB-231 [26] = assay: Antitumor activity against human MDA-MB-231 cells xenografted in Crl:NU-Foxn1-nu/nu mouse assessed as reduction in tumor administered at 5 mg/kg, ip in presence of adriamycin treated for 21 days; type: functional, organism-based; conditions: time 21.0 day
smiles,measurement,setting,value
CCCc1cc(C)[nH]c(=O)c1CNC(=O)c1cc(-c2ccnc(N3CCN(C)CC3)c2)cc2c1cnn2C(C)C,Activity,BT-474 [1],inactive
same,Activity,MDA-MB-436 [2],Active
same,Activity,MCF7 [3],Non-Toxic
same,Activity,MDA-MB-361,Non-Toxic
same,Activity,MDA-MB-436 [4],Active
same,Activity,SK-BR-3,Non-Toxic
same,Activity,MDA-MB-231 [5],Active
same,Activity,MDA-MB-436 [6],Active
same,Activity,MDA-MB-436 [7],Active
same,Activity,MDA-MB-436 [8],Active
same,Activity,MDA-MB-436 [9],15.2%
same,Activity,MDA-MB-231 [10],16.1%
same,Activity,BT-474 [11],Non-Toxic
same,Activity,MDA-MB-231 [12],Active
same,Activity,MCF7 [13],Non-Toxic
same,Activity,MDA-MB-231 [14],Active
same,Activity,MDA-MB-436 [15],Active
same,Activity,MDA-MB-436 [16],inactive
same,Activity,MCF7 [17],inactive
same,Activity,MDA-MB-436 [18],Active
same,Activity,MDA-MB-436 [19],inactive
same,Activity,MDA-MB-231 [20],inactive
same,Activity,MCF7 [21],Non-Toxic
same,Activity,MDA-MB-436 [22],Active
same,Activity,MDA-MB-436 [23],Active
same,Activity,MCF7 [24],inactive
same,Activity,MDA-MB-231 [25],Active
same,Activity,MDA-MB-231 [26],Active
